Laboratory results taken from ChEMBL document CHEMBL3244142, “Antifungal properties of 2-bromo-3-fluorosuccinic acid esters and related compounds” (1977).
≈ marks a conversion by molar mass, not a printed value. Where a name gives a salt, the structure may show the parent alone. Calls of active or inactive are those of the source. The rule behind the calls is not given here.

Columns and labels:
[1] = system: Mucor mucedo; assay: Antifungal activity against Mucor mucedo ATCC 7941 at <100 ug/ml at pH 7 after 20 h in presence of 10% beef serum
[2] = system: Trichophyton mentagrophytes; assay: Antifungal activity against Trichophyton mentagrophytes ATCC 9129 at <100 ug/ml at pH 7 after 5 days in presence of 10% beef serum; type: functional, organism-based
Outline: (§1)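 Agar-dilution MIC in Sabouraud dextrose agar at pH 5.6 or 7.0, with or without 10% beef serum. Plates were incubated at 28 °C for 5 days. MIC is the lowest concentration (µg/mL) giving 100% inhibition. Steps were 1 µg/mL up to 10, 2 µg/mL from 10–20, and 10 µg/mL from 20–100; 100 µg/mL was the top level, and no inhibition there is scored as >100.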

[3] = system: Trichophyton mentagrophytes; assay: Antifungal activity against Trichophyton mentagrophytes ATCC 9129 at pH 5.6 after 5 days in presence of 10% beef serum; type: functional; conditions: Trichophyton mentagrophytes, ATCC 9129, 120 h; read-out: MIC
Outline: as §1

[4] = system: Aspergillus niger; assay: Antifungal activity against Aspergillus niger ATCC 1004 at <100 ug/ml at pH 5.6 after 5 days in absence of 10% beef serum; type: functional, organism-based
Outline: as §1

[5] = system: Trichophyton mentagrophytes; assay: Antifungal activity against Trichophyton mentagrophytes ATCC 9129 at pH 7 after 5 days in absence of 10% beef serum; type: functional; conditions: Trichophyton mentagrophytes, ATCC 9129, 120 h; read-out: MIC
Outline: as §1

[6] = system: Candida albicans; assay: Antifungal activity against Candida albicans ATCC 10231 at <100 ug/ml at pH 5.6 after 20 h in absence of 10% beef serum
[7] = system: Aspergillus niger; assay: Antifungal activity against Aspergillus niger ATCC 1004 at <100 ug/ml at pH 5.6 after 5 days in presence of 10% beef serum; type: functional, organism-based
Outline: as §1

[8] = system: Aspergillus niger; assay: Antifungal activity against Aspergillus niger ATCC 1004 at <100 ug/ml at pH 7 after 5 days in absence of 10% beef serum; type: functional, organism-based
Outline: as §1

[9] = system: Candida albicans; assay: Antifungal activity against Candida albicans ATCC 10231 at <100 ug/ml at pH 7 after 20 h in presence of 10% beef serum
[10] = system: Aspergillus niger; assay: Antifungal activity against Aspergillus niger ATCC 1004 at <100 ug/ml at pH 7 after 5 days in presence of 10% beef serum; type: functional, organism-based
Outline: as §1

[11] = system: Candida albicans; assay: Antifungal activity against Candida albicans ATCC 10231 at <100 ug/ml at pH 7 after 20 h in absence of 10% beef serum
[12] = system: Mucor mucedo; assay: Antifungal activity against Mucor mucedo ATCC 7941 at <100 ug/ml at pH 5.6 after 20 h in presence of 10% beef serum
[13] = system: Candida albicans; assay: Antifungal activity against Candida albicans ATCC 10231 at <100 ug/ml at pH 5.6 after 20 h in presence of 10% beef serum
[14] = system: Mucor mucedo; assay: Antifungal activity against Mucor mucedo ATCC 7941 at <100 ug/ml at pH 7 after 20 h in absence of 10% beef serum
[15] = system: Trichophyton mentagrophytes; assay: Antifungal activity against Trichophyton mentagrophytes ATCC 9129 at pH 5.6 after 5 days in absence of 10% beef serum; type: functional; conditions: Trichophyton mentagrophytes, ATCC 9129, 120 h; read-out: MIC
Outline: as §1

[16] = system: Mucor mucedo; assay: Antifungal activity against Mucor mucedo ATCC 7941 at <100 ug/ml at pH 5.6 after 20 h in absence of 10% beef serum
[17] = system: Mucor mucedo; assay: Antifungal activity against Mucor mucedo ATCC 7941 at pH 5.6 after 20 h in absence of 10% beef serum; conditions: ATCC 7941, 20 h
[18] = system: Mucor mucedo; assay: Antifungal activity against Mucor mucedo ATCC 7941 at pH 7 after 20 h in absence of 10% beef serum; conditions: ATCC 7941, 20 h
[19] = system: Mucor mucedo; assay: Antifungal activity against Mucor mucedo ATCC 7941 at pH 5.6 after 20 h in presence of 10% beef serum; conditions: ATCC 7941, 20 h
[20] = system: Trichophyton mentagrophytes; assay: Antifungal activity against Trichophyton mentagrophytes ATCC 9129 at pH 7 after 5 days in presence of 10% beef serum; type: functional; conditions: Trichophyton mentagrophytes, ATCC 9129, 120 h; read-out: MIC
Outline: as §1

[21] = system: Candida albicans; assay: Antifungal activity against Candida albicans ATCC 10231 at pH 5.6 after 20 h in presence of 10% beef serum; conditions: ATCC 10231, 20 h
[22] = system: Mucor mucedo; assay: Antifungal activity against Mucor mucedo ATCC 7941 at pH 7 after 20 h in presence of 10% beef serum; conditions: ATCC 7941, 20 h
[23] = system: Candida albicans; assay: Antifungal activity against Candida albicans ATCC 10231 at pH 7 after 20 h in absence of 10% beef serum; conditions: ATCC 10231, 20 h
[24] = system: Candida albicans; assay: Antifungal activity against Candida albicans ATCC 10231 at pH 5.6 after 20 h in absence of 10% beef serum; conditions: ATCC 10231, 20 h
[25] = system: Candida albicans; assay: Antifungal activity against Candida albicans ATCC 10231 at pH 7 after 20 h in presence of 10% beef serum; conditions: ATCC 10231, 20 h
[26] = system: Aspergillus niger; assay: Antifungal activity against Aspergillus niger ATCC 1004 at pH 5.6 after 5 days in absence of 10% beef serum; type: functional; conditions: Aspergillus niger, ATCC 1004, 120 h; read-out: MIC
Outline: as §1

[27] = system: Aspergillus niger; assay: Antifungal activity against Aspergillus niger ATCC 1004 at pH 5.6 after 5 days in presence of 10% beef serum; type: functional; conditions: Aspergillus niger, ATCC 1004, 120 h; read-out: MIC
Outline: as §1

[28] = system: Aspergillus niger; assay: Antifungal activity against Aspergillus niger ATCC 1004 at pH 7 after 5 days in absence of 10% beef serum; type: functional; conditions: Aspergillus niger, ATCC 1004, 120 h; read-out: MIC
Outline: as §1

Row | Compound | inhibition [1] | MIC [3] | inhibition [4] | MIC [5] | inhibition [6] | inhibition [7] | inhibition [8] | inhibition [9] | inhibition [10] | inhibition [11] | inhibition [12] | inhibition [13] | inhibition [14] | MIC [15] | inhibition [16] | MIC [18] | MIC [19] | MIC [20] | MIC [23] | MIC [24] | other results
1 | CCCCOC(=O)/C=C/C(=O)OCCCC | inactive | 60 mg/L | inactive | 30 mg/L (≈ 131 µM) | inactive | inactive | inactive | inactive | inactive | inactive | inactive | inactive | inactive | 7 mg/L (≈ 30.7 µM) | inactive |  |  |  |  |  | inhibition [2]: inactive
2 | COC(=O)/C=C(/F)C(=O)OC | inactive | 8 mg/L | inactive | 50 mg/L (≈ 308 µM) | inactive | inactive | inactive | inactive | inactive | inactive |  | inactive |  | 6 mg/L (≈ 37 µM) |  | 40 mg/L (≈ 247 µM) | 20 mg/L |  |  |  | MIC [17]: 14 mg/L (≈ 86.4 µM); inhibition [2]: inactive
3 | CCCCOC(=O)[C@@H](F)[C@@H](Br)C(=O)OCCCC (relative stereo) |  | 20 mg/L | inactive | 4 mg/L (≈ 12.2 µM) |  | inactive | inactive |  | inactive |  |  |  |  | 3 mg/L (≈ 9.17 µM) |  | 20 mg/L (≈ 61.1 µM) | 30 mg/L | 30 mg/L | 40 mg/L (≈ 122 µM) | 9 mg/L (≈ 27.5 µM) | MIC [21]: 20 mg/L; MIC [22]: 50 mg/L; MIC [25]: 50 mg/L
4 | COC(=O)CC(F)C(Br)C(=O)OC (stereo not drawn) |  | 18 mg/L | inactive | 16 mg/L (≈ 62.2 µM) |  | inactive | inactive |  | inactive |  |  |  |  | 16 mg/L (≈ 62.2 µM) |  | 40 mg/L (≈ 156 µM) | 50 mg/L | 40 mg/L | 90 mg/L (≈ 350 µM) | 90 mg/L (≈ 350 µM) | MIC [21]: 90 mg/L; MIC [22]: 60 mg/L; MIC [25]: 90 mg/L
5 | COC(=O)C(Br)CF (stereo not drawn) |  | 100 mg/L | inactive | 100 mg/L (≈ 541 µM) | inactive | inactive | inactive | inactive | inactive | inactive |  | inactive |  | 50 mg/L (≈ 270 µM) |  | 9 mg/L (≈ 48.7 µM) | 18 mg/L |  |  |  | inhibition [2]: inactive; MIC [22]: 30 mg/L
6 | CCCCCOC(=O)/C=C\C(=O)OCCCCC | inactive | 50 mg/L | inactive | 30 mg/L (≈ 117 µM) | inactive | inactive | inactive | inactive | inactive | inactive | inactive | inactive | inactive | 10 mg/L (≈ 39 µM) | inactive |  |  | 60 mg/L |  |  | 
7 | CCCOC(=O)/C=C\C(=O)OCCC | inactive | 40 mg/L | inactive | 50 mg/L (≈ 250 µM) | inactive | inactive | inactive | inactive | inactive | inactive | inactive | inactive | inactive | 14 mg/L (≈ 69.9 µM) | inactive |  |  | 60 mg/L |  |  | 
8 | CCCCOC(=O)[C@H](F)[C@@H](Br)C(=O)OCCCC (relative stereo) | inactive | 30 mg/L | inactive | 30 mg/L (≈ 91.7 µM) |  | inactive | inactive |  | inactive |  |  |  |  | < 1 mg/L |  | 14 mg/L (≈ 42.8 µM) | 80 mg/L | 50 mg/L | 30 mg/L (≈ 91.7 µM) | 20 mg/L (≈ 61.1 µM) | MIC [21]: 80 mg/L; MIC [25]: 90 mg/L
9 | CCOC(=O)/C=C\C(=O)OCC [DIETHYL MALEATE] | inactive | 60 mg/L | inactive | 90 mg/L | inactive | inactive | inactive | inactive | inactive | inactive | inactive | inactive | inactive | 50 mg/L | inactive |  |  | 100 mg/L |  |  | 
10 | CCCOC(=O)/C=C/C(=O)OCCC | inactive | 50 mg/L | inactive | 30 mg/L (≈ 150 µM) |  | inactive | inactive | inactive | inactive |  | inactive | inactive |  | 6 mg/L (≈ 30 µM) |  | 70 mg/L (≈ 350 µM) |  |  | 70 mg/L (≈ 350 µM) | 70 mg/L (≈ 350 µM) | MIC [17]: 60 mg/L (≈ 300 µM); inhibition [2]: inactive
11 | CCCCOC(=O)/C=C\C(=O)OCCCC | inactive | 30 mg/L | inactive | 30 mg/L (≈ 131 µM) | inactive | inactive | inactive | inactive | inactive | inactive | inactive | inactive | inactive | 8 mg/L (≈ 35 µM) | inactive |  |  | 50 mg/L |  |  | 
12 | CCCOC(=O)[C@H](F)[C@@H](Br)C(=O)OCCC (relative stereo) |  | 12 mg/L |  | 2 mg/L (≈ 6.69 µM) |  |  |  |  | inactive |  |  |  |  | < 1 mg/L |  | 5 mg/L (≈ 16.7 µM) | 18 mg/L | 16 mg/L | 4 mg/L (≈ 13.4 µM) | 3 mg/L (≈ 10 µM) | MIC [21]: 16 mg/L; MIC [22]: 20 mg/L; MIC [26]: 30 mg/L (≈ 100 µM); MIC [25]: 16 mg/L; MIC [27]: 40 mg/L; MIC [28]: 40 mg/L (≈ 134 µM)
13 | COC(=O)/C=C\C(=O)OC [DIMETHYL MALEATE] | inactive | 50 mg/L | inactive | 30 mg/L | inactive | inactive | inactive | inactive | inactive | inactive | inactive | inactive | inactive | 40 mg/L | inactive |  |  | 60 mg/L |  |  | 
